# Laboratory results published in ChEMBL document CHEMBL4321819, “Simple Structural Modifications Converting a Bona fide MDM2 PROTAC Degrader into a Molecular Glue Molecule: A Cautionary Tale in the Design of PROTAC Degraders” (J Med Chem, 2019).
# Active and inactive are the calls of the source. The rule behind the calls is not given here.
# Experiments:
# [1] = biological target: T1, E3 ubiquitin-protein ligase Mdm2 (Homo sapiens, UniProt Q00987); assay: Induction of MDM2 degradation in human RS4:11 cells assessed as downregulation of MDM2 at 1 to 30 nM after 1 hr by Western blot analysis; type: cell-based
# T1 sequence (Q00987 whole entry, looked up): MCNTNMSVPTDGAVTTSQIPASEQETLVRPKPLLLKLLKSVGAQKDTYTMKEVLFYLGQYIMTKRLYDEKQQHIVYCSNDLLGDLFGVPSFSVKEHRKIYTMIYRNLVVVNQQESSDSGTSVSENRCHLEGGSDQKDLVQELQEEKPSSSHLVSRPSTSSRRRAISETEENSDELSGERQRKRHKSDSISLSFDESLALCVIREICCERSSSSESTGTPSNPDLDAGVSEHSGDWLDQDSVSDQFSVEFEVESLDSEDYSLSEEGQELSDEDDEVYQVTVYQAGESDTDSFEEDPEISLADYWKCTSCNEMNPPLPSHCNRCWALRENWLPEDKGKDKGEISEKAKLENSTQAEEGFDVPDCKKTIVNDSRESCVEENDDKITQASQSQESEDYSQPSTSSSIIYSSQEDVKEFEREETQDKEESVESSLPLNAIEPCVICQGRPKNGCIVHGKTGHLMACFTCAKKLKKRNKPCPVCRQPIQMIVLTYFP
# In short: (§1)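 Western blots of MDM2 and p53 protein were run on RS4;11 cells (wild-type p53) in RPMI 1640 with 10% FBS. 2×10^6 cells/well were treated at the indicated concentrations for 1 h or 2 h. Lysis was in ice-cold buffer with protease inhibitor, followed by probing with specific antibodies.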
# [2] = biological target: Cellular tumor antigen p53 (Homo sapiens) (UniProt P04637); assay: Activation of p53 in human RS4:11 cells assessed as increase in CDKN1A mRNA expression at 10 nM after 1 to 2 hrs by qRT-PCR analysis; type: cell-based
# Chain of Cellular tumor antigen p53 (Homo sapiens) (P04637 whole entry, looked up): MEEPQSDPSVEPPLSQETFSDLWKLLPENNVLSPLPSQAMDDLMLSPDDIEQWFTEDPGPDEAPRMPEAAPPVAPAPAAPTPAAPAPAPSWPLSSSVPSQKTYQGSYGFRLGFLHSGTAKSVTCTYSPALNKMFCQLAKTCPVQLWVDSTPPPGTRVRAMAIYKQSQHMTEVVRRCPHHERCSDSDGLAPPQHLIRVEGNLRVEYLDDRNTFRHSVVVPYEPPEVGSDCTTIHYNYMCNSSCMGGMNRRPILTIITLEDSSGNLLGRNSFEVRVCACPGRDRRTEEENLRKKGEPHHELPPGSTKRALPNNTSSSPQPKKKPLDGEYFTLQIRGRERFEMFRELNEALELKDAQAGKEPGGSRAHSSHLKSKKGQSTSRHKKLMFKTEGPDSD
# In short: (§2)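 RS4;11 cells (RPMI 1640, 10% FBS, 37 °C, 5% CO2) treated with 3 nM or 10 nM compound; total RNA extracted and mRNA of p53 targets MDM2, CDKN1A, PUMA and BAX quantified by qRT-PCR. Mean ± standard error from at least three independent experiments.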
# MDA-MB-231 [3] = assay: Antiproliferative activity against human MDA-MB-231 cells transfected with CRBN siRNA LQ-021086-11-0002 assessed as cell growth inhibition after 4 days by WST-8 assay; type: functional, cell-based; settings: MDA-MB-231, 96 h
# In short: (§3)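 MDA-MB-231 or MDA-MB-468 cells transfected for 2 days using Lipofectamine RNAiMAX with MDM2 siRNA, one of two CRBN siRNAs, or non-targeting control siRNA. Compound then added and growth read by WST-8 at 450 nm.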
# [4] = biological target: T2, Protein cereblon/Eukaryotic peptide chain release factor GTP-binding subunit ERF3A/DNA damage-binding protein 1/Cullin-4A (Homo sapiens) (UniProt Q96SW2+Q16531+Q13619+P15170); assay: Protac activity at GSPT1/CUL4/DDB1/CRBN in human RS4:11 cells expressing wild type p53 assessed as decrease in GSPT1 protein level measured upto 24 hrs by Western blot analysis; type: cell-based
# T2 sequence (P15170 whole entry, looked up): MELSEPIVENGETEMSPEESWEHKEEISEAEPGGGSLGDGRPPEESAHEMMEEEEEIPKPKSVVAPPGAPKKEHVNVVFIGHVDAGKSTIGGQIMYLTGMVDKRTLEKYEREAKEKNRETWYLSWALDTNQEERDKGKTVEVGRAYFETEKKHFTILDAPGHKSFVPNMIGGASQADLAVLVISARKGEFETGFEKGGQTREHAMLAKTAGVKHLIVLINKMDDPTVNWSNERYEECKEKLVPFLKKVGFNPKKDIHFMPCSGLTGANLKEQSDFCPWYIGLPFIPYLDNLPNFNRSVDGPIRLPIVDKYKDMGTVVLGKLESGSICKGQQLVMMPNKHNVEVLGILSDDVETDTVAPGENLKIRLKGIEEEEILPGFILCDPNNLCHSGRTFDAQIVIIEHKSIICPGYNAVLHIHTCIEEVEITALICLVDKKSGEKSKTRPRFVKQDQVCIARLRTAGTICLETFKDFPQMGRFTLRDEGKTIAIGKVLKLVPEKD
# T2 sequence (Q13619 whole entry, looked up): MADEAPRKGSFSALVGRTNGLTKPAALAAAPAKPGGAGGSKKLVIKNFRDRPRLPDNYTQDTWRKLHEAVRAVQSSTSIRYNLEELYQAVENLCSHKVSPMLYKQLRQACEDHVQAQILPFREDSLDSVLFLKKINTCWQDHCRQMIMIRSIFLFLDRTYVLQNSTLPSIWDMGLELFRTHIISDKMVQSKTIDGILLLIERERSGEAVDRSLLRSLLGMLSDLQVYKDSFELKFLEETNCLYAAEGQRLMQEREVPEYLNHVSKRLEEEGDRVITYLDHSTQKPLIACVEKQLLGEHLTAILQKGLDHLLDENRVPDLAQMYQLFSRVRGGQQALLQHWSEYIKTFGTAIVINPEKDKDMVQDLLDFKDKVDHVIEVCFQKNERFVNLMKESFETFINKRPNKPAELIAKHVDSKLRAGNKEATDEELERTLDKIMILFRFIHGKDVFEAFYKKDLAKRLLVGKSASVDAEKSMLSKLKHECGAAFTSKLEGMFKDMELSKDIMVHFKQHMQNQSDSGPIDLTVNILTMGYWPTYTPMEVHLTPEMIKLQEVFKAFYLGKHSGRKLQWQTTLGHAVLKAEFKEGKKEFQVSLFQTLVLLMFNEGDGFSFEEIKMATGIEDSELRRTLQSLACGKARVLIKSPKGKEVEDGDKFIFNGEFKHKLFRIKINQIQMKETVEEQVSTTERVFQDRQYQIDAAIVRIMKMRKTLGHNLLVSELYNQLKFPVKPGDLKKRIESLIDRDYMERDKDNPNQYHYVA
# T2 sequence (Q16531 whole entry, looked up): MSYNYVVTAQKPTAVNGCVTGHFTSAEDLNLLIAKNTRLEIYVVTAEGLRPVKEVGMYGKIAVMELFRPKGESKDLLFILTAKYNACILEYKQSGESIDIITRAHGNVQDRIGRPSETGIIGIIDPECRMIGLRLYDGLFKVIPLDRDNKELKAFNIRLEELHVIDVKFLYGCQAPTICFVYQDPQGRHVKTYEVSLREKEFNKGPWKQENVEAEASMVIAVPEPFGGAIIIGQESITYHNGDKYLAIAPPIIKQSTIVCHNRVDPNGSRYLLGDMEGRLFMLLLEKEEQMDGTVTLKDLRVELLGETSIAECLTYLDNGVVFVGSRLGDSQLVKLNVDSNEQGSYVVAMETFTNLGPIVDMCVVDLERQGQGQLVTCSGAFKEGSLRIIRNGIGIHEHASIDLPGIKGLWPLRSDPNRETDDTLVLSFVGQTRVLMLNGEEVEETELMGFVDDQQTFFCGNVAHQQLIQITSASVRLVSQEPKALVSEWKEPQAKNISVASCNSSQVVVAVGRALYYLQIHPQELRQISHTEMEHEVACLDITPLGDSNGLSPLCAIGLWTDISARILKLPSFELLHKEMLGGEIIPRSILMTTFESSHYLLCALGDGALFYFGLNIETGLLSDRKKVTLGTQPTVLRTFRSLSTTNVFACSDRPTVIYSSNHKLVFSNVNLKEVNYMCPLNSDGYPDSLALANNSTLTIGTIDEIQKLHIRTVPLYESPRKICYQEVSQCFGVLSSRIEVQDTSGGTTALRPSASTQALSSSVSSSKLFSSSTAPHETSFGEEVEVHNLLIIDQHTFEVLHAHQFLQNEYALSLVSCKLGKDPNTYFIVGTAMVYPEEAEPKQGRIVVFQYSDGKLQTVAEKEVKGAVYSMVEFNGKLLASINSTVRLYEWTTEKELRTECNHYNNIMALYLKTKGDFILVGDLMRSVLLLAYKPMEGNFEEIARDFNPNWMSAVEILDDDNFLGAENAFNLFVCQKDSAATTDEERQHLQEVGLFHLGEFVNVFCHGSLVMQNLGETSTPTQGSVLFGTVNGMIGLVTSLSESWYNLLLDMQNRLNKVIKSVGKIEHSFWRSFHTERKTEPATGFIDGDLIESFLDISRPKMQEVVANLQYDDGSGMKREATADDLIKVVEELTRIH
# T2 sequence (Q96SW2 whole entry, looked up): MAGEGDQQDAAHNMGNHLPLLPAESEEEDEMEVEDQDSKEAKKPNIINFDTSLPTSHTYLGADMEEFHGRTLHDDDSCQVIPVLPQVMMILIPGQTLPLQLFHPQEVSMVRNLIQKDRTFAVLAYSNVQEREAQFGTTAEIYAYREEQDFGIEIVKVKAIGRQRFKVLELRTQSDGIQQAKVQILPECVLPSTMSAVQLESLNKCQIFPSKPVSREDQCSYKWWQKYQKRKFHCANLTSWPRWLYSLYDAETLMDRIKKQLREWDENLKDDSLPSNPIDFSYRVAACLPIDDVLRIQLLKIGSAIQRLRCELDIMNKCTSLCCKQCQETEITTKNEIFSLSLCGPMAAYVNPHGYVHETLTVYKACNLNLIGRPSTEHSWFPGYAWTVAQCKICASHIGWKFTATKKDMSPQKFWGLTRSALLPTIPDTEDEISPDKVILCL
# In short: (§4)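 RS4;11 (wild-type p53) or RS4;11/IRMI-2 (MDM2 inhibitor-resistant derivative, mutant p53) cells kept in RPMI 1640 with 10% FBS at 37 °C, 5% CO₂. 2×10^6 cells/well treated at the indicated concentrations and times, then lysed in ice-cold lysis buffer with protease inhibitor. GSPT1 detected by Western blot with a specific antibody.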
# MDA-MB-231 [5] = assay: Antiproliferative activity against human MDA-MB-231 cells assessed as cell growth inhibition after 4 days in presence of control siRNA for 3 days followed by compound treatment by WST-8 assay; type: functional, cell-based
# MDA-MB-231 [6] = assay: Antiproliferative activity against human MDA-MB-231 cells transfected with CRBN siRNA LQ-021086-10-0002 assessed as cell growth inhibition after 4 days by WST-8 assay; type: functional, cell-based; settings: MDA-MB-231, 72 h, in the assay text read “after 3 days” for “after 4 days”; in short: as §3
# [7] = biological target: Cellular tumor antigen p53 (Homo sapiens) (UniProt P04637); assay: Activation of p53 in human RS4:11 cells assessed as increase in PUMA mRNA expression at 10 nM after 1 to 2 hrs by qRT-PCR analysis; type: cell-based; in short: as §2
# MDA-MB-468 [8] = assay: Antiproliferative activity against human MDA-MB-468 cells assessed as cell growth inhibition after 4 days in presence of control siRNA for 3 days followed by compound treatment by WST-8 assay; type: functional, cell-based
# [9] = biological target: T2, Protein cereblon/Eukaryotic peptide chain release factor GTP-binding subunit ERF3A/DNA damage-binding protein 1/Cullin-4A (Homo sapiens); assay: Protac activity at GSPT1/CUL4/DDB1/CRBN in human RS4:11 cells expressing wild type p53 assessed as decrease in GSPT1 protein level at 10 nM by Western blot analysis; type: cell-based; in short: as §4
# MDA-MB-468 [10] = assay: Antiproliferative activity against human MDA-MB-468 cells transfected with CRBN siRNA LQ-021086-10-0002 assessed as cell growth inhibition after 4 days by WST-8 assay; type: functional, cell-based; settings: MDA-MB-468, 96 h; in short: as §3
# MDA-MB-231 [11] = assay: Antiproliferative activity against human MDA-MB-231 cells harboring mutant p53 assessed as cell growth inhibition after 4 days by WST-8 assay; type: functional, cell-based
# In short: (§5)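 Leukemia cells seeded at 10000–20000 cells/well, breast cancer lines at 5000–10000 cells/well. Serially diluted compound added, then 4 days at 37 °C, 5% CO2. Growth read with WST-8 reagent after at least 1 h, absorbance at 450 nm. RS4;11, MOLM-13 and breast lines were grown in RPMI 1640; MV-4-11 and HL-60 in IMDM; all with 10% FBS. Mean ± SE, at least three independent experiments.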
# [12] = biological target: Cellular tumor antigen p53 (Homo sapiens) (UniProt P04637); assay: Activation of p53 in human RS4:11 cells assessed as increase in BAX mRNA expression at 10 nM after 1 to 2 hrs by qRT-PCR analysis; type: cell-based; in short: as §2
# [13] = biological target: T1, E3 ubiquitin-protein ligase Mdm2; assay: Induction of MDM2 degradation in human RS4:11/IRMI-2 cells harboring p53 hotspot mutation Y236H/R249G assessed as downregulation of MDM2 at 1 to 30 nM after 2 hrs by Western blot analysis; type: cell-based
# In short: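 RS4;11/IRMI-2 cells are an MDM2 inhibitor-resistant line derived from RS4;11, with p53 mutations confirmed by sequencing. 2×10^6 cells/well were treated 2 h at the indicated concentrations. MDM2 protein was probed by Western blot after lysis in ice-cold buffer with protease inhibitor.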
# MDA-MB-468 [14] = assay: Antiproliferative activity against human MDA-MB-468 cells transfected with CRBN siRNA LQ-021086-11-0002 assessed as cell growth inhibition after 4 days by WST-8 assay; type: functional, cell-based; settings: MDA-MB-468, 96 h; in short: as §3
# [15] = biological target: T1, E3 ubiquitin-protein ligase Mdm2; assay: Induction of MDM2 degradation in human RS4:11 cells assessed as upregulation of p53 at 1 to 30 nM after 2 hrs by Western blot analysis; type: cell-based; in short: as §1
# [16] = biological target: T1, E3 ubiquitin-protein ligase Mdm2; assay: Induction of MDM2 degradation in human RS4:11 cells assessed as downregulation of MDM2 at 1 to 30 nM after 2 hrs by Western blot analysis; type: cell-based; in short: as §1
# Homo sapiens = organism: Homo sapiens; assay: Antiproliferative activity against human RS4:11/IRMI-2 cells harboring p53 hotspot mutation Y236H/R249G assessed as cell growth inhibition after 4 days by WST-8 assay; type: functional, cell-based; in short: as §5
# HL-60 = assay: Antiproliferative activity against human HL60 cells with lack of p53 assessed as cell growth inhibition after 4 days by WST-8 assay; type: functional, cell-based; in short: as §5
# [17] = biological target: Cellular tumor antigen p53 (Homo sapiens) (UniProt P04637); assay: Activation of p53 in human RS4:11 cells assessed as increase in MDM2 mRNA expression at 10 nM after 1 to 2 hrs by qRT-PCR analysis; type: cell-based; in short: as §2
# RS4-11 = assay: Antiproliferative activity against human RS4:11 cells expressing wild type p53 assessed as MDM2-independent cell growth inhibition after 4 days by WST-8 assay; type: functional, cell-based; settings: RS4-11, 96 h; in short: as §5
# MDA-MB-468 [18] = assay: Antiproliferative activity against human MDA-MB-468 cells harboring mutant p53 assessed as cell growth inhibition after 4 days by WST-8 assay; type: functional, cell-based; in short: as §5
# [19] = Antiproliferative activity against human RS4:11/IRMI-2 cells harboring p53 hotspot mutation Y236H/R249G assessed as MDM2-independent cell growth inhibition after 4 days by WST-8 assay; type: functional, cell-based; settings: RS4-11, 96 h; in short: as §5
# [20] = biological target: T1, E3 ubiquitin-protein ligase Mdm2; assay: Induction of MDM2 degradation in human RS4:11 cells assessed as upregulation of p53 at 1 to 30 nM after 1 hr by Western blot analysis; type: cell-based; in short: as §1
compound,measurement,setting,value
O=C1CCC(N2Cc3c(CCCCCNC(=O)c4ccc(NC(=O)[C@@H]5NC6(CCCCC6)[C@@]6(C(=O)Nc7cc(Cl)ccc76)[C@H]5c5cccc(Cl)c5F)cc4)cccc3C2=O)C(=O)N1 (stereo partly drawn),Activity,[1],Active
same,Activity,[2],Active
same,IC50,MDA-MB-231 [3],> 3000 nM
same,Activity,[4],inactive
same,IC50,MDA-MB-231 [5],> 3000 nM
same,IC50,MDA-MB-231 [6],> 3000 nM
same,Activity,[7],Active
same,IC50,MDA-MB-468 [8],> 3000 nM
same,Activity,[9],inactive
same,IC50,MDA-MB-468 [10],> 3000 nM
same,growth inhibition (GI),MDA-MB-231 [11],inactive
same,Activity,[12],Active
same,Activity,[13],Active
same,IC50,MDA-MB-468 [14],> 3000 nM
same,Activity,[15],Active
same,Activity,[16],Active
same,growth inhibition (GI),Homo sapiens,inactive
same,growth inhibition (GI),HL-60,inactive
same,Activity,[17],Active
same,IC50,RS4-11,7.9 nM
same,growth inhibition (GI),MDA-MB-468 [18],inactive
same,IC50,[19],> 10000 nM
same,Activity,[20],Active
